LGR2 inh: blocks bursicon-induced cAMP signaling via Drosophila LGR2. inhibition, % at 9.99 µM. HEK293 LGR2, CRE-luciferase, bursicon-stimulated, 4 h. 380,000 tested, 0.35% active. AID 720647;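 active = drop in luminescence signal, shown as inhibition above about 50% in the replicate tests, limit read from the data, passing the limit was not always enough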;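 note: agonist challenge used bursicon conditioned medium at about half maximal strength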
FN deposit inh: fibronectin deposition inhibition. AH1F fibroblasts, Alexa488-fibronectin deposition fluorescence, overnight. 350,000 tested, 0.086% active. inhibition, % at 12.6 µM. AID 743247;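 active = mean inhibition across replicates of 30% or more, regardless of how many single replicates reach that level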;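 note: positive control wells lacked labelled fibronectin entirely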
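Measured by – fluorescence 485/525 nm · System – AH1F fibroblast monolayer, labelled fibronectin deposition · Amount – 10000 cells per well · Buffer or medium – serum-reduced DMEM (2% serum) · Doses – single dose, pinned · Also added – fluorescent fibronectin at 24 nM final · Schedule – 1 h cell attachment, overnight exposure to compound and label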
TROY NFkB inh: blocks TROY-dependent signaling in reporter cells. Q293 LMP1-TROYcd NF-kB luciferase reporter, 4 h. inhibition, % at 10 µM. 360,000 tested, 0.98% active;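 active = compounds whose plate-normalised and pattern-corrected inhibition of the luciferase reporter signal at the single screening dose is 50% or more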
XiGFP reactiv: activators of X-chromosome reactivation in mouse fibroblasts; XiGFP mouse fibroblasts, % GFP-positive cells imaging, 3 d; cells co-treated with 5-aza-dC sensitizer; scaled so ellipticine positive control = 100%; activation, % at 7.58 µM; 360,000 tested, 0.055% active;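 active = mean normalized replicate activation at least 10% and every replicate at or above 10%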;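 note: 0% = median of on-plate neutral control wells and 100% = ellipticine 6 µM median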
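Assay system – SV40-immortalized XiGFP fibroblast cells, line 68-5-11 · Buffer or medium – DMEM supplemented with 5-aza-dC as sensitizing agent · Dosing – one concentration, pinned · Benchmarks – positive control ellipticine, 6 µM final · Times – 3 days compound exposure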
TWEAK-Fn14 inh: TWEAK-Fn14 signaling inhibition | inhibition, % at 10 µM | AID 1159606 | TWEAK-stimulated Fn14 reporter cells, luciferase luminescence, 8 h | 360,000 tested, 2% active; in the data active = inhibition above about 50%
EWS-Fli block: inhibitors of EWS/Fli oncoprotein transcriptional activity. A673 NR0B1-luciferase reporter, viability-normalised. inhibition, % at 12.6 µM. 350,000 tested, 0.67% active;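 active = mean inhibition of at least 50% after viability correction, with every replicate also passing that limit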;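 note: firefly luciferase signal divided by Alamar Blue viability fluorescence both relative to DMSO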
* marks the source's active call; other numbers are inactive results. In the library only some 2.3% were active in any assay of this set; here they are far more common.

Screening CC(C)NC(=O)N(C)C[C@H]1Oc2cc(-c3ccncc3)ccc2S(=O)(=O)N([C@H](C)CO)C[C@@H]1C returned LGR2 inh -1.1, FN deposit inh -2.8, XiGFP reactiv -0.5 and EWS-Fli block -1.2.
For O=c1c(Br)c(N2CCCC2)cnn1-c1ccccc1 the results were LGR2 inh -21.7, TROY NFkB inh -28.2 and TWEAK-Fn14 inh 6.7.
`CCOCCCNC(=O)c1cc2c(=O)n3cccc(C)c3nc2n1C` gave LGR2 inh 16.8, FN deposit inh 9.0, TROY NFkB inh -1.6, XiGFP reactiv 0.0, TWEAK-Fn14 inh -3.1 and EWS-Fli block 52.2*.
For CC(C)[C@H](CO)Nc1nc(NCc2ccc(S(N)(=O)=O)cc2)c2ncn(C(C)C)c2n1 the results were LGR2 inh 52.5*, FN deposit inh 16.7, TROY NFkB inh 15.0, XiGFP reactiv 0.0, TWEAK-Fn14 inh 27.0 and EWS-Fli block 12.2.
For C=C1C(=O)[C@]23C[C@H]1CCC2[C@@]1(C)C(C[C@@H]3O)[C@](C)(C(=O)OC)CC[C@@H]1OC(C)=O (stereo partly specified) the results were LGR2 inh 92.4*, FN deposit inh 26.8, TROY NFkB inh 37.1, XiGFP reactiv -0.1, TWEAK-Fn14 inh 96.2* and EWS-Fli block 53.3*.
Screening Cn1nnnc1Sc1ncnc2scc(-c3ccc(Cl)cc3)c12 returned LGR2 inh 57.4*, FN deposit inh 10.8, TROY NFkB inh 63.9*, XiGFP reactiv 0.0, TWEAK-Fn14 inh 75.2* and EWS-Fli block 46.4.
For COc1cc(/C=C2/CC/C(=C/c3ccc(O)c(OC)c3)C2=O)ccc1O the results were LGR2 inh -0.7, FN deposit inh 6.8, TROY NFkB inh 15.4, XiGFP reactiv -0.1, TWEAK-Fn14 inh 28.7 and EWS-Fli block 58.6*.
For CC(=O)Nc1cc(-c2cccc(C(=O)NCCN(C)C)c2)cn2c(-c3ccccc3)cnc12 the results were LGR2 inh -0.4, FN deposit inh 8.3, TROY NFkB inh -10.6, XiGFP reactiv 0.0, TWEAK-Fn14 inh -59.3 and EWS-Fli block -4.5.
For COc1ccc(/C=C2\CN(Cc3ccccc3)C/C(=C\c3ccc(OC)c(O)c3)C2=O)cc1O the results were LGR2 inh 33.0, FN deposit inh -1.8, TROY NFkB inh 4.9, XiGFP reactiv 0.0, TWEAK-Fn14 inh 1.6 and EWS-Fli block 62.2*.
COc1cccc(/C=C2\SC(=S)N(CCCC(=O)NC3=NCCS3)C2=O)c1 was read as LGR2 inh -2.6, FN deposit inh -1.8, TROY NFkB inh 42.1, XiGFP reactiv 0.3 and TWEAK-Fn14 inh 28.3.
`C[C@@H]1CCCCO[C@H](CN(C)Cc2ccccc2)[C@@H](C)CN([C@@H](C)CO)C(=O)c2cc(NC(=O)Nc3ccc4c(c3)OCO4)ccc2O1` gave LGR2 inh -10.6, FN deposit inh 0.8, XiGFP reactiv -0.2 and EWS-Fli block -63.5.
CN(C)CCCNS(=O)(=O)c1ccc(N2CCC(c3ccc(Cl)cc3)=N2)cc1 was read as FN deposit inh 40.7*.
COc1cc(/C=C2/SC(=Nc3ccc(O)cc3)NC2=O)ccc1O was read as LGR2 inh -19.8, FN deposit inh 4.5, TROY NFkB inh 40.1, XiGFP reactiv 0.4, TWEAK-Fn14 inh 60.3* and EWS-Fli block 54.3*.
For CCN1CCN(Cc2c(O)ccc3c2O/C(=C\C=C\c2ccccc2)C3=O)CC1 the results were LGR2 inh 5.6, FN deposit inh -3.3, TROY NFkB inh -23.6, XiGFP reactiv 0.1, TWEAK-Fn14 inh 29.6 and EWS-Fli block 8.6.
`CC1CCN(C(=O)c2ccc(S(=O)(=O)Cc3cccc(F)c3)c([N+](=O)[O-])c2)CC1` gave LGR2 inh 39.6, TROY NFkB inh 36.3 and TWEAK-Fn14 inh 65.7*.
`CN(C(=O)OC(C)(C)C)c1ccc(-c2nc3ccccc3s2)cc1` gave LGR2 inh 99.1*, FN deposit inh -1.6, TROY NFkB inh 89.0*, XiGFP reactiv 0.0, TWEAK-Fn14 inh 103.5* and EWS-Fli block 87.8*.
For O=C(N[C@H]1CC[C@H](CC(=O)N2CCCCC2)O[C@@H]1CO)c1ccc2c(c1)OCO2 the results were LGR2 inh 13.6, XiGFP reactiv -0.2 and EWS-Fli block -4.7.
Screening Cc1ccc(C2C3=C(CC(C)(C)CC3=O)NC3=C2C(=O)c2ccccc23)cc1 (stereo unspecified) returned LGR2 inh 22.9, FN deposit inh -2.9, TROY NFkB inh 27.1, XiGFP reactiv -0.1 and TWEAK-Fn14 inh 48.0.
For O=C1CC(NNc2nc3ccccc3s2)C(=O)N1c1ccc(F)cc1 (stereo unspecified) the results were LGR2 inh 7.6, FN deposit inh -2.8, TROY NFkB inh 69.4*, XiGFP reactiv -0.1, TWEAK-Fn14 inh 16.1 and EWS-Fli block 2.9.
Screening COc1ccc(C=C(C#N)C(=O)c2ccccc2)cc1 returned LGR2 inh -34.9, FN deposit inh 2.7, TROY NFkB inh -7.0, XiGFP reactiv 0.0, TWEAK-Fn14 inh 3.7 and EWS-Fli block 5.0.
`COC(=O)c1ccccc1NC(=O)c1ccc(COc2cc(C)cc(C)c2)o1` gave LGR2 inh -10.1, TROY NFkB inh 1.3 and TWEAK-Fn14 inh -6.4.
Screening COC(=O)c1cc2ccccc2c(=O)s1 returned TWEAK-Fn14 inh 85.1*.
`Cc1cc(C(=O)Nc2cccc3c2O[C@H](CN(C)S(=O)(=O)c2ccc(Cl)cc2)[C@H](C)CN([C@@H](C)CO)C3=O)n(C)n1` gave LGR2 inh -9.3, XiGFP reactiv 0.1 and EWS-Fli block -2.0.
CCn1c(Sc2ccc([N+](=O)[O-])cn2)nnc1-c1ccco1 was read as LGR2 inh 43.6, FN deposit inh 12.1, TROY NFkB inh 4.0, XiGFP reactiv 0.2, TWEAK-Fn14 inh 54.6* and EWS-Fli block 13.0.
`O=[N+]([O-])c1ccc(-[n+]2ccc3ccccc3c2)c([N+](=O)[O-])c1` gave LGR2 inh -4.2, FN deposit inh 21.3, TROY NFkB inh -19.1, XiGFP reactiv 0.6, TWEAK-Fn14 inh 56.7* and EWS-Fli block 42.8.
Fc1ccc(-c2nc3c4ccccc4ccn3c2Cc2ccccc2C(F)(F)F)cc1 was read as TROY NFkB inh 58.8* and TWEAK-Fn14 inh -2.1.
Screening CCOC(=O)/C(=C/C=C1\Sc2cc(C)c(C)cc2N1CC)C(C)=O returned LGR2 inh 21.2, FN deposit inh -93.3, TROY NFkB inh 4.4, XiGFP reactiv 16.6*, TWEAK-Fn14 inh 7.7 and EWS-Fli block 3.3.
Cc1cc(C(F)(F)F)c(C#N)c(SCC(=O)Nc2nc3ccccc3s2)n1 was read as LGR2 inh 35.8, FN deposit inh 1.9, TROY NFkB inh 84.8*, XiGFP reactiv 0.5, TWEAK-Fn14 inh 88.8* and EWS-Fli block 46.4.
For O=C(C[C@H]1CC[C@@H]2[C@H](COC[C@@H](O)CN2Cc2ccc(Cl)cc2)O1)Nc1nccs1 the results were LGR2 inh 8.9, FN deposit inh -1.0, XiGFP reactiv -0.1 and EWS-Fli block 31.1.
Screening O=C(O)CCc1ccc(-c2ccc(F)cc2)n1NC(=O)c1ccco1 returned TROY NFkB inh -3.7 and TWEAK-Fn14 inh -13.3.
`CCNC(=O)C[C@H]1CC[C@@H]2[C@H](COC[C@H](O)CN2Cc2ccncc2)O1` gave LGR2 inh -3.3, FN deposit inh -5.9, XiGFP reactiv 0.0 and EWS-Fli block 0.6.

Source: PubChem BioAssay (several laboratories)
